Assay outcomes as filed in PubChem.
An excerpt weighted towards active compounds, which were near 2.1% of everything screened.
CAL PDZ FP-1 = inhibitors of human CAL PDZ peptide binding; 300,000 tested, 0.92% active; inhibition, % at 24.9 µM; Q9HD26; AID 602252; purified CAL PDZ, TMR-peptide fluorescence polarization, 1 h;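 active = mean inhibition of at least 30% with at least half of replicates also reaching 30%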;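 note: 0% = DMSO neutral control and 100% = excess unlabeled competitor peptide PRC23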
miR122 inh = blocks miR-122 activity in Huh7 sensor cells; activation (reporter increase), % at 12.5 µM; Huh7 miR-122 Renilla luciferase sensor, 48 h; neutral wells = 0, positive control = 100; 340,000 tested, 0.3% active;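 active = mean replicate activation score at least 90 and every replicate individually at or above 90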;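 note: higher luciferase means less miR-122 activity so hits act as miR-122 inhibitors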
ARNT TACC3 PPI = disrupts binding between human ARNT and TACC3; 390,000 tested, 0.66% active; AlphaScreen His-ARNT PAS-B/GST-TACC3 binding, luminescence; TACC3 fragment carries E629A point mutation; inhibition, % at 9.99 µM; Q9Y6A5; AID 623870;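 active = mean inhibition of replicates at least 50% and at least half of replicates each reaching 50%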;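 note: 0% = complete ARNT plus TACC3 wells and 100% = ARNT alone without TACC3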
SR-BI HDL uptake = inhibitors of mouse SR-BI mediated HDL lipid uptake; ldlA[mSR-BI] CHO cells, DiI-HDL uptake fluorescence, 3 h; 320,000 tested, 0.96% active; Q61009; AID 488896; inhibition, % at 12.5 µM;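 active = mean replicate inhibition of at least 70% and a set share of replicates each scoring 70 or more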;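 note: 0% = median of neutral control wells and 100% = median of positive control wells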
Target sequence (Q61009 whole entry, looked up): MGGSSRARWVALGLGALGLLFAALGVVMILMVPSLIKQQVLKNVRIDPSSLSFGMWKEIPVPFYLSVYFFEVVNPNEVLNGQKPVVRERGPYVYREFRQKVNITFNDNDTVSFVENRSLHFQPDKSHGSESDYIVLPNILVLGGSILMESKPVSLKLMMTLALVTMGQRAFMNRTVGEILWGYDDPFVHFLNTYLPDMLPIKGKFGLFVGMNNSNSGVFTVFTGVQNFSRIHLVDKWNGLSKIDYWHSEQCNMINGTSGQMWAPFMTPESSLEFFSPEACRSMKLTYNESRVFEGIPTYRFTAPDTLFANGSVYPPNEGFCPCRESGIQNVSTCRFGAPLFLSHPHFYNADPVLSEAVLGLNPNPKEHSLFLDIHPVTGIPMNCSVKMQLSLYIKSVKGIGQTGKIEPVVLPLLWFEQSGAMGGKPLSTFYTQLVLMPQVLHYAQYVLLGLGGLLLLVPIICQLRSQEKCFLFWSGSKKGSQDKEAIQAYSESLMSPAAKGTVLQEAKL
CAL PDZ FP-2 = human CAL PDZ-peptide interaction inhibition | purified CAL PDZ, TMR-peptide fluorescence polarization, 1 h | inhibition, % at 20 µM | 330,000 tested, 0.02% active;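 active = highest replicate inhibition of at least 40%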;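 note: plate controls were DMSO neutral control wells for no effect and unlabeled competitor peptide control wells for full effect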
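Material: tagged CAL PDZ domain; buffer or medium: 25 mM sodium phosphate pH 7.4, 150 mM NaCl, TCEP, IgG, Thesit; compound dosing: single point, 20 µM; schedule: 1 h incubation at room temperature before polarization reading; measured by: FP readout, S and P plane fluorescence; read-out basis: percent inhibition from loss of millipolarization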
SR-BI DiI-HDL act = enhances SR-BI lipid uptake from DiI-HDL; AID 504775; CHO ldlA[mSR-BI] cells, DiI-HDL uptake fluorescence, 3 h; 100 = double the neutral-control signal; 320,000 tested, 0.096% active; activation, % at 12.5 µM;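 active = mean replicate activation of at least 60% and every replicate at or above 60%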;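 note: 0% = median plate neutral-control signal and 100% = twice that signal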
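Material: SR-BI-overexpressing, LDLR-lacking CHO cells; schedule: compound exposure 3 h, 37 °C; reagent: DiI-labelled HDL at 10 µg/mL final; technique: bottom-read fluorescence, 550/595 nm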
Starred values were filed as active, the others as inactive; ! = repeats disagree; [ ] = dose if it differs, or a comment.

`Cc1cc(C(=O)COC(=O)c2ccc(NC(=O)CC#N)cc2)c(C)n1C1CC1` gave CAL PDZ FP-1 0.4, miR122 inh -1.2, ARNT TACC3 PPI -5.8, SR-BI HDL uptake 79.2*, CAL PDZ FP-2 -2.8 and SR-BI DiI-HDL act -79.2.
For CN(C)C(=O)CSc1cnc2ccccc2n1 the results were CAL PDZ FP-1 3.6, ARNT TACC3 PPI 0.9, SR-BI HDL uptake -4.3, CAL PDZ FP-2 -1.0 and SR-BI DiI-HDL act 4.3.
Cc1cc(N/N=C/c2ccc(O)cc2)c2cccc(C)c2n1 was read as CAL PDZ FP-1 -3.8, ARNT TACC3 PPI 0.9, SR-BI HDL uptake 10.3, CAL PDZ FP-2 6.2 and SR-BI DiI-HDL act -10.3.
Screening Cc1ccc(Cn2ccsc2=NC(=O)COC(=O)c2ccc(NC(=O)CC#N)cc2)cc1 returned miR122 inh -5.8, ARNT TACC3 PPI -0.6, SR-BI HDL uptake 76.8*, CAL PDZ FP-2 -1.1 and SR-BI DiI-HDL act -76.8.
For CCN1C(=O)c2cccc3c(S(=O)(=O)Nc4ncccc4C)ccc1c23 the results were CAL PDZ FP-1 -6.0, miR122 inh 95.6*, ARNT TACC3 PPI 2.5, SR-BI HDL uptake -17.9, CAL PDZ FP-2 -1.7 and SR-BI DiI-HDL act 17.9.
Screening O=C(C[C@H]1CC[C@H]2[C@@H](COC[C@H](O)CN2Cc2nccs2)O1)NCc1ccc(F)cc1 returned miR122 inh -6.3[16.7 µM] and ARNT TACC3 PPI -7.0.
`Cc1ccc2c(c1)c(N=Nc1ccc([N+](=O)[O-])cc1)c(O)n2C` gave CAL PDZ FP-1 -2.0, miR122 inh 17.5, ARNT TACC3 PPI -6.4, SR-BI HDL uptake 17.0, CAL PDZ FP-2 0.0 and SR-BI DiI-HDL act -17.0.
Screening COc1ccc(-c2ccc(SCC(=O)c3ccccc3)nn2)cc1OC returned CAL PDZ FP-1 71.1*, ARNT TACC3 PPI -1.7, SR-BI HDL uptake 9.4, CAL PDZ FP-2 -8.9 and SR-BI DiI-HDL act -9.4.
Screening Cc1cc(Cl)ccc1OCCCC(=O)NNC(=O)c1ccccc1O returned CAL PDZ FP-1 -4.5, miR122 inh -0.7, ARNT TACC3 PPI 0.9, SR-BI HDL uptake 108.8*, CAL PDZ FP-2 -1.8 and SR-BI DiI-HDL act -108.8.
CC1=NN(c2nc(-c3ccc(C)cc3)cs2)C(=O)C1N=Nc1ccc(C(N)=O)cc1 (stereo not drawn) was read as miR122 inh -3.9, ARNT TACC3 PPI -6.2, SR-BI HDL uptake 81.3*, CAL PDZ FP-2 0.5 and SR-BI DiI-HDL act -81.3.
For CCOc1cc(-c2nc(-c3ccc(OC)cc3)no2)cc(OCC)c1OCC the results were CAL PDZ FP-1 -0.2, miR122 inh -2.4, ARNT TACC3 PPI -2.4, SR-BI HDL uptake 75.1*, CAL PDZ FP-2 -0.2 and SR-BI DiI-HDL act -75.1.
Screening COc1ccc(-c2c(-c3cc(OC)cc(OC)c3)n(C)c3ccc(-c4ccc(N(C)C)nc4)cc23)cc1 returned CAL PDZ FP-1 -6.1, miR122 inh 9.8, ARNT TACC3 PPI 0.4, SR-BI HDL uptake 83.1*, CAL PDZ FP-2 -0.1 and SR-BI DiI-HDL act -83.1.
`Cc1ccccc1S(=O)(=O)N[C@H]1CC[C@@H](CCn2cc(-c3ccc(F)cc3)nn2)O[C@@H]1CO` gave miR122 inh 17.9[16.7 µM] and ARNT TACC3 PPI 0.0.
Screening N#C/C(=N\Nc1ccc(Cl)cc1)C(=O)c1ccccc1 returned CAL PDZ FP-1 -4.4, miR122 inh 12.3, ARNT TACC3 PPI 4.4, SR-BI HDL uptake -3.7, CAL PDZ FP-2 -1.9 and SR-BI DiI-HDL act 3.7.
`COc1ccc(NS(=O)(=O)c2cc(NC(=O)CCc3ccc(OC)c(OC)c3)ccc2N2CCOCC2)cc1` gave CAL PDZ FP-1 2.9, miR122 inh 118.1*, ARNT TACC3 PPI 8.1, SR-BI HDL uptake 17.5, CAL PDZ FP-2 -1.6 and SR-BI DiI-HDL act -17.5.
`Cc1ccc(C(=O)Nc2ccc(C(=O)N/N=C/c3ccc(C)o3)cc2)cc1` gave CAL PDZ FP-1 -7.9, ARNT TACC3 PPI 30.9, SR-BI HDL uptake 79.7*, CAL PDZ FP-2 -2.9 and SR-BI DiI-HDL act -79.7.
O=C(Nc1ccc(Cl)cc1)N1CCc2ccccc2C1 was read as CAL PDZ FP-1 43.4*, miR122 inh 20.5, ARNT TACC3 PPI -1.0, SR-BI HDL uptake 2.9, CAL PDZ FP-2 -0.6 and SR-BI DiI-HDL act -2.9.
Screening COc1ccccc1NS(=O)(=O)c1cc(NC(=O)CCC(=O)c2cccs2)ccc1Cl returned CAL PDZ FP-1 -6.9, miR122 inh 107.7*, ARNT TACC3 PPI -0.6, SR-BI HDL uptake -20.5, CAL PDZ FP-2 -1.0 and SR-BI DiI-HDL act 20.5.
For COc1ccc2nc(-c3ccccc3)cc(C(=O)OCC(=O)NC3CC3)c2c1 the results were CAL PDZ FP-1 1.0, SR-BI HDL uptake 25.0, CAL PDZ FP-2 -1.4 and SR-BI DiI-HDL act -25.0.
Screening COCCNC(=O)[C@H]1[C@H](CO)[C@H]2Cn3c(ccc(-c4ccc(OC)cc4)c3=O)[C@@H]1N2C(=O)NC(C)C returned miR122 inh 1.1[16.7 µM] and ARNT TACC3 PPI -1.9.
For O=C(CCCN1C(=O)/C(=C/c2cccs2)SC1=S)NNC(=O)c1ccccc1O the results were CAL PDZ FP-1 -2.6, miR122 inh -1.7, ARNT TACC3 PPI 3.0, SR-BI HDL uptake 103.7*, CAL PDZ FP-2 -0.1 and SR-BI DiI-HDL act -103.7.
O=C(Cc1ccccc1)N[C@H]1C=C[C@@H](CC(=O)N2CCCCC2)O[C@@H]1CO was read as ARNT TACC3 PPI -18.5.
For COc1ccc(NC(=O)NNC(=O)c2ccc3ccccc3c2O)cc1OC the results were CAL PDZ FP-1 -4.4, miR122 inh 3.4, ARNT TACC3 PPI -4.2, SR-BI HDL uptake 115.4*, CAL PDZ FP-2 0.0 and SR-BI DiI-HDL act -115.5.
COCC(C)n1c(SCC(=O)NNC(=O)c2ccccc2)nc2ccccc2c1=O (stereo not drawn) was read as CAL PDZ FP-1 -4.1, miR122 inh -3.0, ARNT TACC3 PPI -0.9, SR-BI HDL uptake -4.6, CAL PDZ FP-2 -0.3 and SR-BI DiI-HDL act 4.6.
For CN(C)CCCNC(=O)C[C@H]1CC[C@H](NC(=O)Cc2cccnc2)[C@@H](CO)O1 the results were ARNT TACC3 PPI -6.4.
`C[C@@H]1CCCCO[C@@H](CN(C)S(=O)(=O)c2ccc(Cl)cc2)[C@H](C)CN([C@H](C)CO)C(=O)c2cc(NC(=O)Nc3ccc(F)cc3)ccc2O1` gave miR122 inh -10.6[16.7 µM] and ARNT TACC3 PPI -3.9.
`CC(C)CC(=O)Nc1ccc(S(=O)(=O)Nc2nccs2)cc1` gave CAL PDZ FP-1 -4.3, ARNT TACC3 PPI -5.9, SR-BI HDL uptake -65.2, CAL PDZ FP-2 -0.7 and SR-BI DiI-HDL act 65.2*.
`O=C(Nc1cccc(Br)c1)c1cc(=O)c2ccccc2o1` gave CAL PDZ FP-1 6.1, miR122 inh -3.1, ARNT TACC3 PPI 1.3, SR-BI HDL uptake -1.8, CAL PDZ FP-2 -0.9 and SR-BI DiI-HDL act 1.8.
`O=C(Cc1cccc2ccccc12)NN1C(=O)CSC1=S` gave CAL PDZ FP-1 -6.1, ARNT TACC3 PPI -6.9, SR-BI HDL uptake -2.4 and SR-BI DiI-HDL act 2.4.
CC(C)CNC(=O)COC(=O)CCC(=O)c1ccc(Cl)cc1 was read as CAL PDZ FP-1 13.4, miR122 inh -4.8, ARNT TACC3 PPI -1.6, SR-BI HDL uptake -26.5, CAL PDZ FP-2 40.9* and SR-BI DiI-HDL act 26.5.
